Source: ChEMBL document CHEMBL1154198, “Chemical genetics of Plasmodium falciparum” (Nature, 2010)
pEC50: −log10 of the molar value.

How the values were obtained:
Trypanosoma brucei = assay: ST_JUDE: Cytotoxicity using luciferase to measure ATP as an indicator of the viability of Trypanosoma brucei; format: functional, organism-based
Plasmodium falciparum [1] = assay: ST_JUDE: Cytotoxicity against Plasmodium falciparum W2; format: functional, organism-based
[2] = ST_JUDE: Cytotoxicity using luciferase to measure ATP as an indicator of the viability of human epithelial embryonic kidney cells (HEK293); format: toxicity, cell-based
[3] = ST_JUDE: Cytotoxicity using luciferase to measure ATP as an indicator of the viability of human Burkitt''s lymphoma lymphoblast cells (Raji); format: toxicity, cell-based
Plasmodium falciparum [4] = assay: ST_JUDE: Plasmodium falciparum K1 EC50 (uM) as measured by SYBR green dye; format: functional, organism-based
Plasmodium falciparum [5] = assay: ST_JUDE: Plasmodium falciparum 3D7 EC50 (uM) as measured by SYBR green dye; format: functional, organism-based
Plasmodium falciparum [6] = assay: ST_JUDE: Cytotoxicity against Plasmodium falciparum D10 transfected with yeast DHOD; format: functional, organism-based
Toxoplasma gondii = assay: ST_JUDE: Growth inhibition of to Toxoplasma gondii, in human U-2OS cells, as measured by luciferase.; format: functional, organism-based; details: RH, U2OS
Method in brief: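 T. gondii parasites engineered to express luciferase; drug sensitivity read by luminescence.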

Plasmodium falciparum [7] = assay: ST_JUDE: Cytotoxicity against Plasmodium falciparum SB-A6; format: functional, organism-based
[8] = ST_JUDE: Cytotoxicity using luciferase to measure ATP as an indicator of the viability of human epithelial hepatocellular carcinoma cells (HepG2); format: toxicity, cell-based
Plasmodium falciparum [9] = assay: ST_JUDE: Cytotoxicity against Plasmodium falciparum K1; format: functional, organism-based
Method in brief: (§1)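 Asexual P. falciparum grown in human erythrocytes, exposed to compounds for 72 h, and growth read as the DNA quantity in treated versus control cultures. Dose-response run at 12 concentrations from 10 μM to 5 nM.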

Leishmania major = assay: ST_JUDE: Cytotoxicity using Alamar Blue to measure viability of Leishmania major; format: functional, organism-based
Method in brief: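 L. major promastigotes; drug susceptibility read with Alamar Blue.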

Plasmodium falciparum [10] = assay: ST_JUDE: Cytotoxicity against Plasmodium falciparum V1/S; format: functional, organism-based
Plasmodium falciparum [11] = assay: ST_JUDE: Cytotoxicity against Plasmodium falciparum 3D7; format: functional, organism-based; method in brief: as §1
Plasmodium falciparum [12] = assay: ST_JUDE: Cytotoxicity against Plasmodium falciparum Dd2; format: functional, organism-based
[13] = ST_JUDE: Cytotoxicity using luciferase to measure ATP as an indicator of the viability of human foreskin fibroblast cells (BJ); format: toxicity, cell-based

Compound	pEC50 (Trypanosoma brucei)	pEC50 (Plasmodium falciparum [1])	pEC50 [2]	pEC50 [3]	pEC50 (Plasmodium falciparum [4])	pEC50 (Plasmodium falciparum [5])	pEC50 (Plasmodium falciparum [6])	pEC50 (Toxoplasma gondii)	pEC50 (Plasmodium falciparum [7])	pEC50 [8]	pEC50 (Plasmodium falciparum [9])	pEC50 (Leishmania major)	pEC50 (Plasmodium falciparum [10])	pEC50 (Plasmodium falciparum [11])	pEC50 (Plasmodium falciparum [12])	pEC50 [13]
CCN(CC)CCn1c(=N)n(CC(O)c2ccc(Cl)c(Cl)c2)c2ccccc21 (centres undefined)	5.30	6.14	4.51	< 4.37	6.12	6.04	6.07	5.05	5.97	5.14	5.99	< 4.73	5.96	6.09	6.32	< 4.37
O=C(Nc1cccc(Cl)c1N1CCOCC1)C(Cl)(Cl)Cl	< 4.54	< 5.11	< 4.52	< 4.52	5.53	5.07	5.47	< 4.78	5.55	< 4.52	5.85	< 4.89	5.97	5.81	5.61	< 4.52
CC[n+]1ccccc1C=Cc1ccc(N(C)C)cc1	4.85	< 4.93	< 4.34	5.41	6.15	< 4.82	5.83	< 4.61	5.72	< 4.34	5.94	< 4.71	5.70	5.97	5.74	< 4.34
COc1ccc(C2CC(=O)C3=C(C2)NC(=O)CC3c2ccc(C(F)(F)F)cc2)cc1OC (centres undefined)	< 4.34	6.38	< 4.32	< 4.32	6.06	6.22	5.96	< 4.58	5.96	< 4.32	5.80	< 4.69	5.92	5.67	6.05	< 4.32
CCc1ccccc1NC(=O)C1c2ccccc2C(=O)N(CC(C)C)C1c1cccs1 (centres undefined)	4.89	6.17	< 4.37	< 4.37	6.28	6.29	5.97	< 4.63	6.00	< 4.37	5.97	< 4.74	5.94	6.03	5.92	< 4.37
Cc1ccc(C2CC(C(F)(F)F)n3nc(C(=O)N4CCN(C(c5ccccc5)c5ccccc5)CC4)cc3N2)cc1 (centres undefined)	5.27	< 4.96	< 4.37	< 4.37	4.98	6.17	< 4.96	< 4.63	6.35	< 4.37	< 4.96	< 4.74	< 4.96	5.95	5.86	< 4.37
CCN(CC)CCN1C(=O)c2ccccc2NC1c1ccc(Cl)cc1 (centres undefined)	< 4.39	5.71	< 4.37	< 4.37	6.28	6.24	5.73	< 4.63	5.70	< 4.37	5.78	< 4.74	5.94	5.66	5.95	< 4.37
CC(C)c1ccc(CNCC(O)c2ccccc2)cc1 (centres undefined)	4.84	5.78	4.46	4.64	6.36	5.87	5.39	< 4.54	5.37	< 4.28	6.00	< 4.65	5.94	5.62	5.65	< 4.28
CCOC(=O)C1(Cc2cccc(F)c2)CCN(Cc2ccccc2O)CC1	4.60	6.00	< 4.28	< 4.28	6.55	6.46	5.85	< 4.54	5.92	< 4.28	6.40	< 4.65	5.90	5.92	6.17	< 4.28
C[N+](C)(C)c1nc(N2CCOCC2)nc(N(c2ccccc2)c2ccccc2)n1	5.25	5.23	< 4.37	4.97	5.74	6.28	6.06	< 4.63	6.20	< 4.37	5.82	< 4.74	5.74	6.40	5.89	< 4.37
Oc1ccc(Br)cc1CN1CCN(Cc2cccc(F)c2)CC1	4.59	5.76	< 4.50	< 4.50	5.88	5.45	5.82	< 4.76	5.76	< 4.50	6.18	< 4.87	6.14	5.81	5.82	< 4.50
CCCO/C(O)=C1\C(C)=NC2=C(C(=O)CC(c3ccc(OC)cc3)C2)C1c1ccc([N+](=O)[O-])cc1 (centres undefined)	5.16	< 4.93	< 4.34	< 4.34	5.97	6.19	5.81	< 4.61	5.99	< 4.34	5.97	< 4.71	5.83	5.52	5.80	< 4.34
CC(O)(c1ccc(Cl)cc1)C(CN1CCCCC1)c1ccccc1 (centres undefined)	4.62	5.11	< 4.30	< 4.30	6.57	6.04	5.27	< 4.56	5.37	< 4.30	6.19	< 4.66	5.88	5.66	5.90	< 4.30
CCCO/C(O)=C1\C(C)=NC2=C(C(=O)CC(c3ccc(OC)c(OC)c3)C2)C1c1cccc(Cl)c1 (centres undefined)	5.29	6.23	< 4.42	< 4.42	6.73	6.27	6.48	< 4.68	6.70	< 4.42	6.37	< 4.79	6.29	6.14	5.99	< 4.42
CCCO/C(O)=C1\C(C)=NC2=C(C(=O)CC(c3ccc(OC)c(OC)c3)C2)C1c1ccccc1Cl (centres undefined)	5.03	7.77	< 4.41	< 4.41	7.78	7.61	7.43	< 4.67	7.58	< 4.41	7.43	< 4.78	7.18	7.12	7.30	< 4.41
CCCO/C(O)=C1\C(C)=NC2=C(C(=O)CC(c3ccc(OC)c(OC)c3)C2)C1c1cccc(C)c1 (centres undefined)	4.95	5.34	< 4.35	< 4.35	6.41	6.24	6.34	< 4.61	6.53	4.39	6.41	< 4.72	6.20	6.14	5.87	< 4.35
COc1ccc(C2CC(=O)C3=C(C2)NC(=O)CC3c2ccc(OC)c(OC)c2)cc1 (centres undefined)	< 4.36	5.66	< 4.34	< 4.34	5.88	6.04	5.78	< 4.60	5.63	< 4.34	5.82	< 4.71	< 4.93	5.91	5.88	< 4.34
CCOc1ccc(N(C(C)=O)C2=C(N3CCOCC3)C(=O)c3ccccc3C2=O)cc1	5.53	5.73	4.88	5.34	6.66	7.26	7.58	5.28	7.23	5.22	7.00	< 4.80	7.29	7.16	6.31	5.02
COC(=O)c1ccc(NC(=O)C2c3ccccc3C(=O)N(CC(C)C)C2c2cccs2)cc1 (centres undefined)	5.63	< 5.00	< 4.41	< 4.41	5.91	6.00	5.87	< 4.67	5.65	< 4.41	5.82	< 4.78	5.76	5.94	5.90	< 4.41
